According to ChEMBL document CHEMBL4513216, “Probing the Open Global Health Chemical Diversity Library for Multistage-Active Starting Points for Next-Generation Antimalarials” (ACS Infect Dis, 2020):

experiment: Toxicity liver stage against HepG2, at 10uM; format: cell-based; set-up: test concentration 10 uM, cell line HepG2-A16-CD81EGFP; conditions: human, HepG2-A16-CD81EGFP cells; read-out: INHIBITION
Outline: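 Uninfected HepG2-A16-CD81EGFP cells, 3 × 10^3 per well, 1536-well, plated on prespotted compound at 10 μM final, parasite-free screening media added to match infected plates; puromycin 10 μM positive, DMSO 0.5% negative; run in parallel with 48 h PbLuc assay at 37 °C, 5% CO2; viability by CellTiter-Glo luminescence, normalized to controls.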

Point of comparison: `COCc1noc(Cn2c(C3CC3)nc3ccccc32)n1`, cytotoxicity at 10 µM 13.2%. Against it:
- O=C(Cn1ccc(C(=O)O)n1)Nc1c(Cl)cccc1Cl — lower, 7.07%
- COc1cccc(CNC(=O)c2cccnc2SC(C)C)c1 — lower, -1.35%
- CS(=O)(=O)c1nnc(NC(=O)CCc2cc(F)ccc2F)[nH]1 — lower, -16.6%
- Cc1nc(NCCSc2cnn[nH]2)c2c(C)noc2n1 — lower, -3.21%
- Cc1ccc2c(ccn2CCC(=O)N2CCC(C(N)=O)CC2)c1 — lower, -12.6%
- CC(C)C(C(=O)N1CCC(N(C)c2cccnn2)CC1)n1cncn1 (stereo unspecified) — lower, -7.44%
- Cc1ccc(N2CCC3(CC2)CCN(C2CCOCC2)CC3)nn1 — lower, 5.5%
- Cc1cc(NC2CCc3nc(C(C)C)nn3C2)n2ncnc2n1 (stereo unspecified) — higher, 13.4%
- COc1cc(C(=O)N2C[C@@H]3CC[C@H]2CN(Cc2cscn2)C3)ccn1 — lower, 3.2%
- CCn1ncc(-c2cc(C(F)F)n3nc(CCC(=O)O)nc3n2)c1C — lower, -9.44%
- Cc1ccc(OCC(=O)N2CCCC(n3nc(C)nc3C)C2)cc1 (stereo unspecified) — lower, -10.1%
- Cc1cc(C)n(CC2CCCN2CCS(C)(=O)=O)n1 (stereo unspecified) — lower, -3.95%
- Cc1cc(C(=O)NC(C)c2nnn[nH]2)c2cccc(C)c2n1 (stereo unspecified) — lower, -16.4%
- CC(=O)N[C@@H](CC(C)C)C(=O)N1CCC(n2cc(C(C)(C)N)nn2)CC1 — lower, -11.7%
- CCN1CCC(CC(=O)NCc2cc(C)nn2C)CC1 — lower, -14.5%
- CC(Cc1ccco1)NC(=O)Nc1cnn(CC(N)=O)c1 (stereo unspecified) — lower, 7.82%
- Cc1cc(C)c2nc(C)cc(C(=O)NCc3csc(N(C)C)n3)c2c1 — higher, 13.5%
- CC(=O)Nc1nc(C2CN(C(=O)C3CCC3)C2)cs1 — lower, -21.9%
- COc1ccc(-c2cc(CN)ccc2F)c(OC)c1OC — lower, 1.91%
- Cc1ccc(C(=O)N2CCC(c3nccn3C(C)C)CC2)c(=O)[nH]1 — lower, 4.75%
- NCC(=O)N1CCC(c2cccc(Oc3ccccc3)n2)CC1 — lower, 9.43%
- CN1C(=O)CC(C(=O)O)C12CCN(Cc1cc(F)ccc1Cl)CC2 (stereo unspecified) — lower, -0.309%
- COc1ccc2c(c1)OCC(CNC(=O)c1cc(C(C)C)on1)C2 (stereo unspecified) — lower, 0.0723%
- CC(=O)N(C)c1nc(CN2CCN(c3nccs3)CC2)cs1 — lower, -12.5%
- CCN(CC1=CCN(C)CC1)C(=O)CCOC — lower, 5.09%
- Cn1cc(-c2ncc3c(c2C(=O)O)CCN(CC2CC2)C3)cn1 — lower, -104%
- CCOc1ncccc1NC(=O)N1CCCC(CNC(N)=O)C1 (stereo unspecified) — lower, -11.1%
- CCN1CCCC1CNC(=O)Cc1c(C)n[nH]c1-c1ccc(F)cc1 (stereo unspecified) — lower, -3.02%
- CC(C)OCc1cccc(CNc2cnn(C)c(=O)c2Cl)c1 — higher, 29.5%
- COc1c(CNCc2cccc(Cn3ccnc3C)c2)c(C)nn1C — higher, 23.8%
- CCCC(=O)N1CCC2(CC1)COC2 — lower, 1.58%
- Cc1nc(Cc2ccc(F)cc2)cc(C2COCCN2)n1 (stereo unspecified) — lower, 3.44%
- CN1CCn2c(-c3cccc(F)c3)cnc2C12CCN(CC1CC1)CC2 — lower, 8.13%
- CCSc1ccc(C(=O)N2CC[C@](O)(CC)[C@H](O)C2)s1 — lower, -7.17%
- Cc1nc(CN2CCO[C@@H]3CN(C(=O)CC4CC4)C[C@@H]3C2)cs1 — lower, 5.04%
- COc1ccc(Br)cc1CC(=O)Nc1cc(C)n[nH]1 — lower, -0.405%
- Cc1ccc(C(=O)NCCNCC2CNc3ccnn3C2)cc1F (stereo unspecified) — lower, -1.62%
- Cc1cnn(CC2CCCN2C(=O)c2sccc2-n2cnnn2)c1 (stereo unspecified) — lower, -15%
- Cn1cc(CNC[C@H]2Cn3ccnc3CO2)c2ccccc21 — lower, -1.91%
- CN1CCCC1CNC(=O)CCCOc1ccc(F)cc1 (stereo unspecified) — lower, -7.67%
- CN1CCN(Cc2cccnc2)Cc2cccnc21 — lower, -76.9%
- Fc1ccc(CN2CCc3ncnc(C4CCOC4)c3CC2)cc1 (stereo unspecified) — lower, 12.3%
- COc1cc(Br)c(S(=O)(=O)NC(=O)C(C)OC)cc1OC (stereo unspecified) — lower, -22.9%
- N#Cc1cc(F)ccc1Cn1cnc(C2CCC2)cc1=O — lower, -5.32%
- O=C1CC(NCc2cccc(O)c2)CN1CCc1cccc(Cl)c1 (stereo unspecified) — lower, -130%
